Results taken from ChEMBL document CHEMBL4825663 (J Med Chem, 2021).

Assays:
[1] = molecular target: T1, Solute carrier organic anion transporter family member 1B3 (Homo sapiens, UniProt Q9NPD5); experiment: Inhibition of human OATP1B3 assessed as reduction in intracellular probe substrate accumulation upto 100 uM by microplate scintillation counter analysis relative to control; format: cell-based
T1 sequence (Q9NPD5 whole entry): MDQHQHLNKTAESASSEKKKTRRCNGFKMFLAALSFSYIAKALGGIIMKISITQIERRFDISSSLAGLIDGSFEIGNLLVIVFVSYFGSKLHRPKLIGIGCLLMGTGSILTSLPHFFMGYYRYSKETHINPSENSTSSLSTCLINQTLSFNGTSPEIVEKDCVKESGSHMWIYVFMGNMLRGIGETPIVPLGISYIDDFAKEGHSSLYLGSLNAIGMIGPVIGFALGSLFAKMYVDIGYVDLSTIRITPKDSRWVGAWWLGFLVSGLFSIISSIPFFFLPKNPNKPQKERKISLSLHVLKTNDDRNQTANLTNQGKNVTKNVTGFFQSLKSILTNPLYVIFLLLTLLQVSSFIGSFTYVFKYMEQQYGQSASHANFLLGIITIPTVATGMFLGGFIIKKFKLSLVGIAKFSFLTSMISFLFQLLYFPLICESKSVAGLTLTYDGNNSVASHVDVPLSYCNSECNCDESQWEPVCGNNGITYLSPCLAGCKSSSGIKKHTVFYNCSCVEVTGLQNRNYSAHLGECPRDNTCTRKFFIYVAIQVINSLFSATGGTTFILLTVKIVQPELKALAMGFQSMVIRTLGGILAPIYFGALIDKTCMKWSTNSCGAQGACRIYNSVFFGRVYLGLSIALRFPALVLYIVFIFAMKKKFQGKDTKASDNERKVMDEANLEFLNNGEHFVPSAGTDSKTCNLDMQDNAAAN
Method in brief: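 Cellular uptake-inhibition assays used Chinese hamster ovary, HEK293 or MDCKII cells stably expressing the respective human SLC transporter, run alongside the corresponding control cells. Inhibitor was tested at concentrations up to 100 μM.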

[2] = Toxicity in Beagle dog assessed as increase in total leukocyte and eosinophil counts at >= 100 mg/kg, po and measured after 13 weeks; format: organism-based, Canis lupus familiaris; conditions: in vivo, 2184 h
[3] = Drug distribution in Beagle dog spinal cord; format: ADME, tissue-based, Canis lupus familiaris; conditions: in vivo
[4] = Tmax in Sprague-Dawley rat at 10 mg/kg, po measured upto 48 hrs by LC-MS/MS analysis; conditions: in vivo

- inhibition (INH) [1]: < 50%
- Drug uptake [3]: Not Active
- Tmax [4]: 8 h
Compound: COc1cc2c(cc1OC)CN(CCc1ccc(-n3nnc(-c4cc(OC)c(OC)cc4NC(=O)c4cc(=O)c5ccccc5o4)n3)cc1)CC2
- Activity [2]: Toxic
